In ChEMBL document CHEMBL1131084, “3-Alkyl ethers of clocinnamox: delayed long-term mu-antagonists with variable mu efficacy” (J Med Chem, 1998):
Activity calls are given as the source filed them. No cut-off for these calls is given here.

Experiments:
Mus musculus [1] = assay: Percent MPE was evaluated in mouse tail withdrawal assay at 32 mg/kg; assay type: functional
Outline: (§1)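 Mice, tail withdrawal test in 50 °C water. Ethers dissolved in sterile water containing 16% MeOH and 1% HCl and injected sc. ED50 in mg/kg and % MPE reported; means ± SEM from 6 animals.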

[2] = target: Delta-type opioid receptor (Rattus norvegicus, UniProt P33533); assay: In vitro binding affinity against Opioid receptor delta 1 (DPDPE) in rat brain homogenates.; assay type: tissue-based
Sequence of Delta-type opioid receptor (P33533 whole entry): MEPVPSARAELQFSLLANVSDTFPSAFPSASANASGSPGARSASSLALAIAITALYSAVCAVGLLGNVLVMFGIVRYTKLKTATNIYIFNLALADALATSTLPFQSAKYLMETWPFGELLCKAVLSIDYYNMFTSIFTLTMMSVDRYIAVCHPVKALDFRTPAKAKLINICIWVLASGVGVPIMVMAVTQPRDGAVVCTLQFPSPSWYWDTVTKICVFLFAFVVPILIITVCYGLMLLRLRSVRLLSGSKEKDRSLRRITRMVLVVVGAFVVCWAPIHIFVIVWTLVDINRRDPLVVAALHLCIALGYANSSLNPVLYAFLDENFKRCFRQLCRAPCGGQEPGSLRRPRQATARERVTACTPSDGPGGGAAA
Outline: (§2)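 Crude membranes from brain minus cerebellum, homogenized in 50 mM Tris, pH 7.4. Radioligands [3H]DAMGO 2 nM (μ), [3H]DPDPE 1.8 nM (δ), [3H]U69,593 1.1 nM (κ). Nonspecific binding defined with 10 μM naloxone. Compounds from DMSO stock; final DMSO ≤0.1%.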

[3] = target: Kappa-type opioid receptor (Rattus norvegicus, UniProt P34975); assay: In vitro binding affinity against Opioid receptor kappa 1 in rat brain homogenates.; assay type: tissue-based; outline: as §2
Sequence of Kappa-type opioid receptor (P34975 whole entry): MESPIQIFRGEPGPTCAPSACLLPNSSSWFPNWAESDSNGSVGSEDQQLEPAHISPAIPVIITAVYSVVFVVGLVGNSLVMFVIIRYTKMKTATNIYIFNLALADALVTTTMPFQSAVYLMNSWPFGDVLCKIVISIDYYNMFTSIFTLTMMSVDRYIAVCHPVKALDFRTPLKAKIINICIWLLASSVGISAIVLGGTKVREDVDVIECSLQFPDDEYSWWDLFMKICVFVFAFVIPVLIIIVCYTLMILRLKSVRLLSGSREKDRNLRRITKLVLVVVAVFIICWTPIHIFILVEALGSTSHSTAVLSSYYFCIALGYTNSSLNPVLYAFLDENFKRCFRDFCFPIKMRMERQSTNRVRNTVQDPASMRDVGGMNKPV

Mu-type opioid receptor = Mu-type opioid receptor (Rattus norvegicus, UniProt P33535); assay: In vitro binding affinity against Opioid receptor mu 1 (DAMGO) opioid receptor in rat brain homogenates.; assay type: tissue-based; outline: as §2
Sequence of Mu-type opioid receptor (P33535 whole entry): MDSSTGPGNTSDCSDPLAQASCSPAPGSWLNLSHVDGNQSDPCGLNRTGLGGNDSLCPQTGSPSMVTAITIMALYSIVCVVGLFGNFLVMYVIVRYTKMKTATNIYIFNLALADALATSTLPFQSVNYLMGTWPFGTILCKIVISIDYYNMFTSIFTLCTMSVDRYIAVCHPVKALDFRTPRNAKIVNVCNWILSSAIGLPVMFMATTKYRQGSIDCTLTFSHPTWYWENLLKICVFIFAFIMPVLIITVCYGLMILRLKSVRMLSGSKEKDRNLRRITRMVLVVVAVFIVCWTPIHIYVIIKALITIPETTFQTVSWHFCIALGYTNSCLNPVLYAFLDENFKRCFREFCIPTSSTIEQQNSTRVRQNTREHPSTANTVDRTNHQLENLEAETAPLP

Mus musculus [4] = species on record: Mus musculus; assay: Antinociceptive potency determined by mouse tail withdrawal assay.; assay type: functional; outline: as §1
Mus musculus [5] = species on record: Mus musculus; assay: Percent MPE was evaluated in mouse tail withdrawal assay; assay type: functional; outline: as §1
Mus musculus [6] = assay: Comparison of the antinociceptive agonist/antagonist profile of activity by Tail Flick vs morphine test.(sc administration) inactive up to 30 mg/kg; assay type: functional, organism-based; design: dose 30 mg/kg
Mus musculus [7] = assay: Comparison of the antinociceptive agonist/antagonist profile of activity by hot plate test.(sc administration)
Mus musculus [8] = assay: Comparison of the antinociceptive agonist/antagonist profile of activity by Phenylquinone-abdominal stretch test.(sc administration); assay type: functional
Outline: (§3)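 Mice, phenylquinone abdominal stretch, hot plate or tail flick tests. Compounds given sc in distilled water, 5% aqueous DMSO or 5% hydroxypropyl-β-cyclodextrin.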

Mus musculus [9] = assay: Comparison of the antinociceptive agonist/antagonist profile of activity by Tail Flick vs morphine test.(Inactive up to 30 mg/kg; sc administration); assay type: functional, organism-based; design: dose 30 mg/kg
Mus musculus [10] = assay: Comparison of the antinociceptive agonist/antagonist profile of activity by tail flick test.(sc administration); assay type: functional; outline: as §3
Mus musculus [11] = assay: Antagonism of morphine antinociceptive ED50 by the compound. Onset and Duration of morphine antagonist action in the mouse tail flick assay at a Pretreatment time of 24 hours.(sc administration); assay type: functional
Outline: (§4)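 Mice, tail flick test. Ether given sc (vehicle: distilled water, 5% aqueous DMSO or 5% hydroxypropyl-β-cyclodextrin), then morphine; pretreatment intervals from the standard 30 min up to 72 h. Antagonism taken as the shift in morphine antinociceptive ED50.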

Mus musculus [12] = assay: Antagonism of morphine antinociceptive ED50 by the compound. Onset and Duration of morphine antagonist action in the mouse tail flick assay at a Pretreatment time of 36 hours.(sc administration); assay type: functional; outline: as §4
Mus musculus [13] = assay: Antagonism of morphine antinociceptive ED50 by the compound. Onset and Duration of morphine antagonist action in the mouse tail flick assay at a Pretreatment time of 6 hours.(sc administration); assay type: functional; outline: as §4
Mus musculus [14] = assay: Antagonism of morphine antinociceptive ED50 by the compound. Onset and Duration of morphine antagonist action in the mouse tail flick assay at a Pretreatment time of 72 hours.(sc administration); assay type: functional; outline: as §4
Mus musculus [15] = assay: Comparison of the antinociceptive agonist/antagonist profile of activity byhot plate test.(sc administration); assay type: functional; outline: as §3
Mus musculus [16] = species on record: Mus musculus; assay: Antagonist selectivity after a 24-h pretreatment period, in the mouse abdominal stretch assay using Bremazocine as the agonist.; assay type: functional, Abdomen
Outline: (§5)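 Mice, acetic acid abdominal stretch assay. Ether 32 mg/kg sc given 24 h beforehand (vehicle sterile water with 16% MeOH and 1% HCl). Agonist (morphine 3.2 mg/kg, BW373U86 10 mg/kg, or bremazocine) given sc 15 min before ip acetic acid. Read-out is % antagonism of the agonist effect.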

Mus musculus [17] = assay: Antagonist selectivity after a 24-h pretreatment period, in the mouse abdominal stretch assay using morphine (3.2 mg/kg) as the agonist.; assay type: functional, Abdomen; outline: as §5
Mus musculus [18] = assay: Effect of antagonist (Naltrindole, 10 mg/kg for a pretreatment time of 15 min)on the inhibition of acetic acid-induced abdominal stretches by the compound (10 mg/kg sc); assay type: functional, Abdomen
Outline: (§6)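 Mice, acetic acid abdominal stretch assay (stretches induced by ip acetic acid). Ether 10 mg/kg sc, given after a selective antagonist: β-FNA 32 mg/kg at 24 h, naltrindole 10 mg/kg at 15 min, or nor-BNI 32 mg/kg at 24 h beforehand. Read-out is % antagonism.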

Mus musculus [19] = assay: Effect of antagonist (Nor-BNI, 32 mg/kg for a pretreatment time of 24 h) on the inhibition of acetic acid-induced abdominal stretches by the compound (10 mg/kg sc); assay type: functional, Abdomen; outline: as §6
Mus musculus [20] = assay: Effect of antagonist (beta-FNA, 32 mg/kg for a pretreatment time of 24 h) on the inhibition of acetic acid-induced abdominal stretches by the compound (10 mg/kg sc); assay type: functional, Abdomen; outline: as §6
Mus musculus [21] = assay: Antagonist selectivity after a 24-h pretreatment period, in the mouse abdominal stretch assay using BW373U86 (10 mg/kg) as the agonist.; assay type: functional, Abdomen; outline: as §5
Mus musculus [22] = assay: Antagonism of morphine antinociceptive ED50 by the compound. Onset and Duration of morphine antagonist action in the mouse tail flick assay at a Pretreatment time of 2 hr. (30 mg/kg sc administration); assay type: functional; outline: as §4
Mus musculus [23] = assay: Comparison of the antinociceptive agonist/antagonist profile of activity by Tail Flick vs morphine test.(sc administration); assay type: functional
Mus musculus [24] = assay: Comparison of the antinociceptive agonist/antagonist profile of activity by hot plate test.(sc administration); inactive up to 20 mg/Kg; assay type: functional, organism-based; outline: as §3
Mus musculus [25] = assay: Comparison of the antinociceptive agonist/antagonist profile of activity by tail flick test (sc administration); inactive up to 30 mg/kg; assay type: functional, organism-based; design: dose 30 mg/kg; outline: as §3
Mus musculus [26] = assay: Comparison of the antinociceptive agonist/antagonist profile of activity by Tail Flick vs morphine test (sc administration); inactive up to 30 mg/kg; assay type: functional, organism-based; design: dose 30 mg/kg
Mus musculus [27] = assay: Comparison of the antinociceptive agonist/antagonist profile of activity byhot plate test (sc administration); inactive up to 20 mg/kg.; assay type: functional, organism-based; design: dose 20 mg/kg; outline: as §3

SMILES	Ki [2] [nM]	Ki [3] [nM]	Ki (Mu-type opioid receptor) [nM]	ED50 (Mus musculus [4]) [mg/kg]	MPE (Mus musculus [5]) [%]	ED50 (Mus musculus [8]) [mg/kg]	other results
CCCOc1ccc2c3c1O[C@H]1C(=O)CC[C@@]4(NC(=O)/C=C/c5ccc(Cl)cc5)[C@@H](C2)N(CC2CC2)CC[C@]314	82.6	19.1	24.6	–	–	–	MPE (Mus musculus [1]): 35%
C=CCOc1ccc2c3c1O[C@H]1C(=O)CC[C@@]4(NC(=O)/C=C/c5ccc(Cl)cc5)[C@@H](C2)N(CC2CC2)CC[C@]314	65.4	17.9	8.9	11.1	100	–	–
N#CCOc1ccc2c3c1O[C@H]1C(=O)CC[C@@]4(NC(=O)/C=C/c5ccc(Cl)cc5)[C@@H](C2)N(CC2CC2)CC[C@]314	89.5	18	12.4	20.8	78	–	–
CN1CC[C@]23c4c5ccc(O)c4O[C@H]2[C@@H](O)C=C[C@H]3[C@H]1C5 [MORPHINE]	–	–	–	17.9	100	–	ED50 (Mus musculus [6]): inactive; ED50 (Mus musculus [7]): 0.9 mg/kg
CC(C)Oc1ccc2c3c1O[C@H]1C(=O)CC[C@@]4(NC(=O)/C=C/c5ccc(Cl)cc5)[C@@H](C2)N(CC2CC2)CC[C@]314	96.4	14.9	59.8	–	–	–	–
C#CCOc1ccc2c3c1O[C@H]1C(=O)CC[C@@]4(NC(=O)/C=C/c5ccc(Cl)cc5)[C@@H](C2)N(CC2CC2)CC[C@]314	21.3	19.1	1.6	6.3	100	0.3	ED50 (Mus musculus [9]): inactive; ED50 (Mus musculus [10]): 1.2 mg/kg; AD50 (Mus musculus [11]): 4.06 mg/kg; AD50 (Mus musculus [12]): 3.02 mg/kg; AD50 (Mus musculus [13]): 14.11 mg/kg; Antagonism (Mus musculus [14]): 36%; ED50 (Mus musculus [15]): 0.3 mg/kg; Antagonism (Mus musculus [16]): 7%; Antagonism (Mus musculus [17]): 96%; Antagonism (Mus musculus [18]): 3.9%; Antagonism (Mus musculus [19]): 4.8%; Antagonism (Mus musculus [20]): 100%; Antagonism (Mus musculus [21]): 38%; Antagonism (Mus musculus [22]): 17%
O=C(/C=C/c1ccc(Cl)cc1)N[C@@]12CCC(=O)[C@@H]3Oc4c(O)ccc5c4[C@@]31CCN(CC1CC1)[C@@H]2C5 [CLOCINNAMOX]	12.5	5.4	9	–	–	–	–
COc1ccc2c3c1O[C@H]1C(=O)CC[C@@]4(NC(=O)/C=C/c5ccc(Cl)cc5)[C@@H](C2)N(CC2CC2)CC[C@]314	–	–	–	–	–	0.2	ED50 (Mus musculus [23]): 6 mg/kg; ED50 (Mus musculus [24]): inactive; ED50 (Mus musculus [25]): inactive
O=C(/C=C/c1ccc(Cl)cc1)N[C@@]12CCC(=O)[C@@H]3Oc4c(OCC5CC5)ccc5c4[C@@]31CCN(CC1CC1)[C@@H]2C5	56.5	131	7.6	–	–	6.7	ED50 (Mus musculus [26]): inactive; ED50 (Mus musculus [25]): inactive; AD50 (Mus musculus [11]): 3.41 mg/kg; AD50 (Mus musculus [12]): 6.82 mg/kg; AD50 (Mus musculus [13]): 0.97 mg/kg; AD50 (Mus musculus [14]): 11.39 mg/kg; ED50 (Mus musculus [27]): inactive; Antagonism (Mus musculus [16]): 19%; Antagonism (Mus musculus [17]): 100%; Antagonism (Mus musculus [21]): 0%; Antagonism (Mus musculus [22]): 57%
COC(=O)COc1ccc2c3c1O[C@H]1C(=O)CC[C@@]4(NC(=O)/C=C/c5ccc(Cl)cc5)[C@@H](C2)N(CC2CC2)CC[C@]314	24.8	95.4	7.6	–	–	–	–
